Experimental data published in ChEMBL document CHEMBL4390653, “Potential anti-herpes and cytotoxic action of novel semisynthetic digitoxigenin-derivatives” (Eur J Med Chem, 2019).

Key:
[1] = Cytotoxicity against African green monkey Vero cells assessed as reduction in cell viability after 48 hrs by SRB assay; format: cell-based; conditions: chlorocebus sabaeus
In short: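 Vero cells in MEM with 10% FBS, seeded at 2.5 × 10^4 cells/well. Exposed to a range of concentrations for 48 h at 37 °C, 5% CO2, then sulforhodamine B total-protein staining. CC50 is the concentration reducing viability by 50% versus untreated controls, from nonlinear regression; mean ± SD of three independent experiments.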

[2] = tested on: Human alphaherpesvirus 1; experiment: (§1) Antiviral activity against acyclovir-sensitive Herpes simplex virus 1 KOS infected in African green monkey Vero cells assessed as inhibition of viral replication after 48 hrs by naphthol blue-black staining-based plaque reduction assay; format: functional, organism-based; conditions: Human alphaherpesvirus 1, strain KOS
In short: (§2)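 Vero cells in MEM with 10% FBS, 37 °C, 5% CO2. Confluent monolayers (2.5 × 10^5 cells/well) infected with about 100 PFU for 1 h at 37 °C. Non-cytotoxic concentrations were added after infection. Cells were then PBS-washed and overlaid with MEM plus 1.5% carboxymethylcellulose, with or without compound, for 48 h. Fixed, naphthol blue-black stained, plaques counted under a stereomicroscope. IC50 versus untreated controls by nonlinear regression; mean of three independent experiments.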

[3] = as §1, with “Selectivity index, ratio of Cytotoxicity against African green monkey Vero cells assessed as reduction in cell viability after 48 hrs by SRB assay to Antiviral” for “Antiviral”; format: toxicity; conditions: Vero cells infected with HSV-1 KOS, read-out: Ratio CC50/IC50
In short: (§3)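 Selectivity index = CC50 in Vero cells (SRB, 48 h) divided by plaque-reduction IC50 for the same virus strain.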

[4] = tested on: Human alphaherpesvirus 1; experiment: (§4) Antiviral activity against acyclovir-resistant Herpes simplex virus 1 29-R infected in African green monkey Vero cells assessed as inhibition of viral replication after 48 hrs by naphthol blue-black staining-based plaque reduction assay; format: functional, organism-based; in short: as §2
[5] = as §4, with “Selectivity index, ratio of Cytotoxicity against African green monkey Vero cells assessed as reduction in cell viability after 48 hrs by SRB assay to Antiviral” for “Antiviral”; format: toxicity; conditions: Vero cells infected with HSV-1 29-R, read-out: Ratio CC50/IC50; in short: as §3
[6] = tested on: Human alphaherpesvirus 2; experiment: (§5) Antiviral activity against Herpes simplex virus 2-333 infected in African green monkey Vero cells assessed as inhibition of viral replication after 48 hrs by naphthol blue-black staining-based plaque reduction assay; format: functional, organism-based; conditions: Human alphaherpesvirus 2, 333, Vero; in short: as §2
[7] = as §5, with “Selectivity index, ratio of Cytotoxicity against African green monkey Vero cells assessed as reduction in cell viability after 48 hrs by SRB assay to Antiviral” for “Antiviral”; format: toxicity; conditions: Vero cells infected with HSV-2 333, read-out: Ratio CC50/IC50; in short: as §3
[8] = tested on: A549; experiment: Cytotoxicity against human A549 cells assessed as inhibition of cell viability after 48 hrs by SRB assay; format: functional, cell-based; conditions: A549, 48 h
[9] = tested on: HCT-8; experiment: Cytotoxicity against human HCT8 cells assessed as inhibition of cell viability after 48 hrs by SRB assay; format: functional, cell-based; conditions: HCT-8, 48 h
In short: (§6)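 Cells seeded at 2.5 × 10^4 per well and exposed to a concentration range for 48 h, then SRB total-protein stain. PC3 grown in phenol-red-free DMEM with 1% glutamine; LNCaP in phenol-red-free RPMI 1640 with glutamine and non-essential amino acids. HCT-8 and H460 in RPMI 1640. MRC-5 (plus glutamine and non-essential amino acids) and primary gingival fibroblasts in DMEM. All media had 10% FBS, 37 °C, 5% CO2. Paclitaxel was the reference. IC50 versus untreated controls by nonlinear regression, three independent experiments.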

[10] = tested on: LNCaP; experiment: Cytotoxicity against human LNCAP cells assessed as inhibition of cell viability after 48 hrs by SRB assay; format: functional, cell-based; in short: as §6
[11] = tested on: PC-3; experiment: Cytotoxicity against human PC3 cells assessed as inhibition of cell viability after 48 hrs by SRB assay; format: functional, cell-based; conditions: PC-3, 48 h; in short: as §6
[12] = tested on: NCI-H460; experiment: Cytotoxicity against human H460 cells assessed as inhibition of cell viability after 48 hrs by SRB assay; format: functional, cell-based; conditions: NCI-H460, 48 h; in short: as §6
[13] = Inhibition of porcine cortex Na+/K+-ATPase alpha1/2/3 subunit using ATP as substrate preincubated for 30 mins followed by substrate addition and measured after 30 mins by malachite green reagent-based assay; design: species or system Sus scrofa
[14] = tested on: MRC5; experiment: Cytotoxicity against human MRC5 cells assessed as inhibition of cell viability after 48 hrs by SRB assay; format: cell-based; conditions: MRC5, 48 h; in short: as §6
[15] = Cytotoxicity against human HGF cells assessed as inhibition of cell viability after 48 hrs by SRB assay; format: cell-based; in short: as §6
[16] = Human alphaherpesvirus 1, 29-R, Vero, 48 h, read-out: IC50

Compound	CC50 at 48 h [1]	IC50 [2]	selectivity ratio at 48 h [3]	IC50 [4, 16]	selectivity ratio at 48 h [5]	IC50 [6]	selectivity ratio at 48 h [7]	IC50 [8]	IC50 [9]	IC50 [10]	IC50 [11]	IC50 [12]	IC50 [13]	IC50 [14]	IC50 [15]	IC50 ([4]; vero)
C[C@]12CC[C@H](NC(=O)CNc3ccc(Cl)cc3)C[C@H]1CC[C@@H]1[C@@H]2CC[C@]2(C)[C@@H](C3=CC(=O)OC3)CC[C@]12O	314 µM	1.51 µM	208	1.8 µM	174	1.4 µM	224	1.38 µM	1.68 µM	1.28 µM	1.18 µM	1.14 µM	10.8 µM			
C[C@]12CC[C@H](NC(=O)CBr)C[C@H]1CC[C@@H]1[C@@H]2CC[C@]2(C)[C@@H](C3=CC(=O)OC3)CC[C@]12O	36.1 µM							1.4 µM	1.74 µM	3.42 µM	1.7 µM					
C[C@]12CC[C@H](NC(=O)CNc3ccc(C#N)cc3)C[C@H]1CC[C@@H]1[C@@H]2CC[C@]2(C)[C@@H](C3=CC(=O)OC3)CC[C@]12O	> 300 µM	0.6 µM	> 500	0.42 µM	> 714	1 µM	> 300	0.54 µM	1.25 µM	2.08 µM	0.91 µM	0.25 µM	4.16 µM	1.06 µM	2.09 µM	
Nc1nc2c(ncn2COCCO)c(=O)[nH]1 [ACYCLOVIR]	> 2000 µM	1.38 µM	> 1450			3.23 µM	> 619									Not Active
C[C@]12CC[C@H](n3cc(CO[C@@H]4O[C@H](CO)[C@H](O)[C@H](O)[C@H]4O)nn3)C[C@H]1CC[C@@H]1[C@@H]2CC[C@]2(C)[C@@H](C3=CC(=O)OC3)CC[C@]12O	290 µM	0.98 µM	296	0.92 µM	315	1.24 µM	234	2.19 µM	2.58 µM	7.49 µM	2.75 µM					
C[C@]12CC[C@H](O)C[C@H]1CC[C@@H]1[C@@H]2CC[C@]2(C)[C@@H](C3=CC(=O)OC3)CC[C@]12O [DIGITOXIGENIN]	27.5 µM	1.09 µM	25.3	1.02 µM	27	3.23 µM	8.53	1.68 µM	2.48 µM	3.7 µM	2.41 µM	0.92 µM		1.16 µM	1.47 µM	
C[C@]12CC[C@H](NC(=O)CN3CCC(c4ccccc4)CC3)C[C@H]1CC[C@@H]1[C@@H]2CC[C@]2(C)[C@@H](C3=CC(=O)OC3)CC[C@]12O	112 µM	0.44 µM	254	0.2 µM	560	0.49 µM	228	1.43 µM	0.3 µM	1.72 µM	0.7 µM	0.32 µM	6.59 µM			
C[C@]12CC[C@H](n3cc(CO[C@@H]4O[C@H](CO)[C@@H](O)[C@H](O)[C@H]4O)nn3)C[C@H]1CC[C@@H]1[C@@H]2CC[C@]2(C)[C@@H](C3=CC(=O)OC3)CC[C@]12O	> 300 µM	2.79 µM	> 108	2.71 µM	> 111	2.14 µM	> 140	2.03 µM	3.7 µM	4.69 µM	2.35 µM					
CC(=O)OC[C@H]1O[C@H](O[C@H]2[C@H](OC(C)=O)[C@@H](OC(C)=O)[C@H](OCc3cn([C@H]4CC[C@@]5(C)[C@H](CC[C@@H]6[C@@H]5CC[C@]5(C)[C@@H](C7=CC(=O)OC7)CC[C@]65O)C4)nn3)O[C@@H]2COC(C)=O)[C@H](OC(C)=O)[C@@H](OC(C)=O)[C@@H]1OC(C)=O	181 µM	26.3 µM	6.86	33.4 µM	5.42	9.75 µM	18.5	12 µM	9.51 µM	23.8 µM	29.5 µM					
CC(=O)OC[C@H]1O[C@@H](OCc2cn([C@H]3CC[C@@]4(C)[C@H](CC[C@@H]5[C@@H]4CC[C@]4(C)[C@@H](C6=CC(=O)OC6)CC[C@]54O)C3)nn2)[C@H](OC(C)=O)[C@@H](OC(C)=O)[C@@H]1OC(C)=O	286 µM	6.27 µM	45.5	2.11 µM	135	3.8 µM	75.1	3.74 µM	3.57 µM	7.32 µM	7.05 µM					
C[C@]12CC[C@H](n3cc(CO[C@@H]4O[C@H](CO)[C@@H](O[C@H]5O[C@H](CO)[C@@H](O)[C@H](O)[C@H]5O)[C@H](O)[C@H]4O)nn3)C[C@H]1CC[C@@H]1[C@@H]2CC[C@]2(C)[C@@H](C3=CC(=O)OC3)CC[C@]12O	147 µM	4.29 µM	34.3	3.24 µM	45.4	4.18 µM	35.2	2.86 µM	5.43 µM	5.24 µM	2.74 µM					
CC(=O)OC[C@H]1O[C@H](OCc2cn([C@H]3CC[C@@]4(C)[C@H](CC[C@@H]5[C@@H]4CC[C@]4(C)[C@@H](C6=CC(=O)OC6)CC[C@]54O)C3)nn2)[C@@H](OC(C)=O)[C@@H](OC(C)=O)[C@@H]1OC(C)=O	393 µM	10.1 µM	39	6.01 µM	65.4	4.55 µM	86.4	1.57 µM	1.9 µM	3.13 µM	2.92 µM	1.59 µM	4.46 µM			
C[C@]12CC[C@H](NC(=O)CCl)C[C@H]1CC[C@@H]1[C@@H]2CC[C@]2(C)[C@@H](C3=CC(=O)OC3)CC[C@]12O	84 µM	0.69 µM	122	0.34 µM	247	1.37 µM	61.3	1.17 µM	1.45 µM	1.96 µM	1.92 µM					
CC(=O)OC[C@H]1O[C@@H](OCc2cn([C@H]3CC[C@@]4(C)[C@H](CC[C@@H]5[C@@H]4CC[C@]4(C)[C@@H](C6=CC(=O)OC6)CC[C@]54O)C3)nn2)[C@H](OC(C)=O)[C@@H](OC(C)=O)[C@H]1OC(C)=O	216 µM							3.94 µM	5.91 µM	11.3 µM	6.23 µM					
CC(=O)O[C@H]1C(=O)[C@@]2(C)[C@H]([C@H](OC(=O)c3ccccc3)[C@]3(O)C[C@H](OC(=O)[C@H](O)[C@@H](NC(=O)c4ccccc4)c4ccccc4)C(C)=C1C3(C)C)[C@]1(OC(C)=O)CO[C@@H]1C[C@@H]2O [PACLITAXEL]								0.11 µM	0.17 µM	21 µM	0.67 µM	0.08 µM		> 200 µM	> 200 µM	
